ChEMBL document CHEMBL4477180, “Synthesis and Structure-Activity Relationships of N-Dihydrocoptisine-8-ylidene Aromatic Amines and N-Dihydrocoptisine-8-ylidene Aliphatic Amides as Antiulcerative Colitis Agents Targeting XBP1” (J Nat Prod, 2016)
Active and inactive are the calls of the source. The rule behind the calls is not given here.

What was measured:
[1] = Cytotoxicity against rat IEC-6 cells assessed as survival at 10 uM by MTT assay; format: cell-based; conditions: read-out: Survival
[2] = target: T1, X-box-binding protein 1 (Rattus norvegicus) (UniProt Q9R1S4); assay: Activation of XBP1 in rat IEC-6 cells assessed as transcriptional activity at 10 uM measured after 48 hrs by dual luciferase reporter gene assay relative to con 2; format: cell-based
T1 sequence (whole entry): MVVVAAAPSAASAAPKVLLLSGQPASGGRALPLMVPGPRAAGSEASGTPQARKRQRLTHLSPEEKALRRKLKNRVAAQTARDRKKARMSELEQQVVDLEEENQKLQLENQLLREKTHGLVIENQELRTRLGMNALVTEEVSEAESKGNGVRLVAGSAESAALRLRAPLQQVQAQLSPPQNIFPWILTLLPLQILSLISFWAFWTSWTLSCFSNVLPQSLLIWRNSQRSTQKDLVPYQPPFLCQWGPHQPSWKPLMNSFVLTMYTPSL
Procedure, shortened: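 XBP1 transcriptional activity read by dual luciferase reporter in growth-phase IEC-6 cells (5 × 10⁴ cells/well). Cells had 4 h plasmid transfection at 37 °C, 5% CO₂, then were coincubated 48 h with compound at 10 μM. Con 1 served as background contrast and con 2 as the pGL3-basic vector control.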

[3] = target: T2, X-box-binding protein 1 (Rattus norvegicus, UniProt Q9R1S4); assay: Activation of XBP1 in rat IEC-6 cells assessed as transcriptional activity measured after 48 hrs by dual luciferase reporter gene assay; format: cell-based
T2 sequence (Q9R1S4 whole entry): T1 sequence (whole entry)
Procedure, shortened: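 Dose–effect version of the IEC-6 XBP1 dual luciferase reporter assay. Cells (5 × 10⁴/well) had 4 h plasmid transfection at 37 °C, 5% CO₂, then 48 h coincubation with compound; EC₅₀ was taken from the dose–effect relationship.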

[4] = system: Mus musculus; assay: Antiulcerative activity in DSS-induced C57BL/6J mouse model of acute ulcerative colitis assessed as body weight loss at 200 mg/kg, po measured over 7 days (reference value: 18%); format: functional
[5] = system: Mus musculus; assay: Antiulcerative activity in DSS-induced C57BL/6J mouse model of acute ulcerative colitis assessed as colon contracture at 200 mg/kg, po measured over 7 days (reference value: 37 %); format: functional
Procedure, shortened: (§1)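 Acute DSS colitis in C57bl/6j mice (n = 8/group), oral dosing (200 mg/kg test, SASP 300 mg/kg), 7-day trial with normal and DSS model groups. Colon length was measured at the end of the trial, and contracture was given as percentage shortening versus normal controls.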

[6] = system: Mus musculus; assay: Antiulcerative activity in DSS-induced C57BL/6J mouse model of acute ulcerative colitis assessed as inhibition of disease activity index at 200 mg/kg, po measured over 7 days relative to control; format: functional; conditions: 168 h
Procedure, shortened: (§2)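 Disease activity index (DAI) was scored in DSS-induced acute UC C57bl/6j mice (n = 8/group) given oral compound at 200 mg/kg or SASP at 300 mg/kg over 7 days. Inhibition ratio (IR %) is reported relative to the DSS model group.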

[7] = system: Mus musculus; assay: Antiulcerative activity in DSS-induced C57BL/6J mouse model of acute ulcerative colitis assessed as colon macroscopic damage index at 200 mg/kg, po measured over 7 days (reference value: 4.63 +/- 0.52); format: functional
[8] = system: Mus musculus; assay: Antiulcerative activity in DSS-induced C57BL/6J mouse model of acute ulcerative colitis assessed as regular arrangement of IEC cells at 200 mg/kg, po measured over 7 days by microscopic analysis; format: functional, organism-based
Procedure, shortened: (§3)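 At the end of the 7-day DSS acute UC trial in C57bl/6j mice (oral 200 mg/kg; SASP 300 mg/kg; normal and model groups), colon tissue was examined microscopically after HE staining at ×200 for histopathological change.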

[9] = system: Mus musculus; assay: Antiulcerative activity in DSS-induced C57BL/6J mouse model of acute ulcerative colitis assessed as body weight loss at 300 mg/kg, po measured over 7 days (reference value: 18%); format: functional
[10] = system: Mus musculus; assay: Antiulcerative activity in DSS-induced C57BL/6J mouse model of acute ulcerative colitis assessed as colon contracture at 300 mg/kg, po measured over 7 days (reference value: 37 %); format: functional; procedure, shortened: as §1
[11] = system: Mus musculus; assay: Antiulcerative activity in DSS-induced C57BL/6J mouse model of acute ulcerative colitis assessed as inhibition of disease activity index at 300 mg/kg, po measured over 7 days relative to control; format: functional; conditions: 168 h; procedure, shortened: as §2
[12] = system: Mus musculus; assay: Antiulcerative activity in DSS-induced C57BL/6J mouse model of acute ulcerative colitis assessed as colon macroscopic damage index at 300 mg/kg, po measured over 7 days (reference value: 4.63 +/- 0.52); format: functional
[13] = system: Mus musculus; assay: Antiulcerative activity in DSS-induced C57BL/6J mouse model of acute ulcerative colitis assessed as partial disappearance of inflammatory edema at 300 mg/kg, po measured over 7 days by microscopic analysis
[14] = system: Mus musculus; assay: Antiulcerative activity in DSS-induced C57BL/6J mouse model of acute ulcerative colitis assessed as improvement in colon lesion at 200 mg/kg, po measured over 7 days by microscopic analysis; format: functional, organism-based; procedure, shortened: as §3

Compound	viability at 10 µM [1] [%]	fold change (FC) [2]	EC50 ([3]; read-out: EC50) [nM]	further results
CCCC(=O)/N=c1\c2c3c(ccc2cc2n1CCc1cc4c(cc1-2)OCO4)OCO3	79 to 103	> 1.07	119	
CCCCCCC(=O)/N=c1\c2c3c(ccc2cc2n1CCc1cc4c(cc1-2)OCO4)OCO3	79 to 103			Ratio [2]: 0.78 to 107; EC50 [3]: Not Active
O=c1c2c3c(ccc2cc2n1CCc1cc4c(cc1-2)OCO4)OCO3		> 1.07	79.8	
Clc1ccc(/N=c2/c3c4c(ccc3cc3n2CCc2cc5c(cc2-3)OCO5)OCO4)cc1	79 to 103	> 1.07	174	
CCCCCCCC(=O)/N=c1\c2c3c(ccc2cc2n1CCc1cc4c(cc1-2)OCO4)OCO3	79 to 103			Ratio [2]: 0.78 to 107; EC50 [3]: Not Active
Cc1ccc(/N=c2/c3c4c(ccc3cc3n2CCc2cc5c(cc2-3)OCO5)OCO4)cc1	79 to 103	> 1.07	13.2	Activity [4]: 11%; Activity [5]: 9%; inhibition in vivo at 200 mg/kg [6]: 27%; Activity [7]: 2.63; Activity [8]: Active
O=C(O)C1=C/C(=N\Nc2ccc(S(=O)(=O)Nc3ccccn3)cc2)C=CC1=O				Activity [9]: 9%; Activity [10]: 24%; inhibition in vivo at 300 mg/kg [11]: 18%; Activity [12]: 3.17; Activity [13]: Active
Brc1ccc(/N=c2/c3c4c(ccc3cc3n2CCc2cc5c(cc2-3)OCO5)OCO4)cc1	79 to 103	> 1.07	48.9	
CCC(=O)/N=c1\c2c3c(ccc2cc2n1CCc1cc4c(cc1-2)OCO4)OCO3	79 to 103	> 1.07	289	
c1ccc(/N=c2/c3c4c(ccc3cc3n2CCc2cc5c(cc2-3)OCO5)OCO4)cc1	79 to 103	> 1.07	113	
Fc1ccc(/N=c2/c3c4c(ccc3cc3n2CCc2cc5c(cc2-3)OCO5)OCO4)cc1	79 to 103	> 1.07	346	
CCCCC(=O)/N=c1\c2c3c(ccc2cc2n1CCc1cc4c(cc1-2)OCO4)OCO3	79 to 103	> 1.07	32.5	Activity [4]: 10%; Activity [5]: 15%; inhibition in vivo at 200 mg/kg [6]: 33%; Activity [7]: 2.63; Activity [14]: Active
[Cl-].c1c2c(cc3c1OCO3)-c1cc3ccc4c(c3c[n+]1CC2)OCO4 [COPTISINE CHLORIDE]	79 to 103			Ratio [2]: 0.78 to 107; EC50 [3]: Not Active
CCCCCC(=O)/N=c1\c2c3c(ccc2cc2n1CCc1cc4c(cc1-2)OCO4)OCO3	79 to 103	> 1.07	70.8	
CC(=O)/N=c1\c2c3c(ccc2cc2n1CCc1cc4c(cc1-2)OCO4)OCO3	79 to 103	> 1.07	283	
COc1ccc(/N=c2/c3c4c(ccc3cc3n2CCc2cc5c(cc2-3)OCO5)OCO4)cc1	79 to 103		184	Ratio [2]: 0.78 to 107
N=c1c2c3c(ccc2cc2n1CCc1cc4c(cc1-2)OCO4)OCO3	79 to 103			Ratio [2]: 0.78 to 107; EC50 [3]: Not Active
